# Results: ChEMBL document CHEMBL1140112, “Desferrithiocin analogues and nephrotoxicity” (J Med Chem, 2008)
# How the values were obtained:
# [1] = test system: Sapajus apella; experiment: Iron-clearing efficiency in iron-overloaded Cebus apella at 150 umol/kg, po relative to control; format: functional
# Method in brief: (§1)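 Iron-overloaded Cebus apella were dosed once by oral gavage with the monosodium salt (free acid plus 1 equiv NaOH in distilled water; one ligand in 40% Cremophor RH-40/water). Feces and urine were collected at 24 h intervals from 4 d pre-drug to 5 d post-drug, and iron was read by flame AAS. ICE = 2-day post-drug iron minus mean 4-day baseline, divided by theoretical output (2:1 complex), as %. Mean ± SEM.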
# [2] = test system: Rattus norvegicus; experiment: Iron-clearing efficiency in non-iron-overloaded Sprague-Dawley rat assessed as bile iron excretion at 300 umol/kg, po relative to control; format: functional
# Method in brief: (§2)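 Non-iron-overloaded, bile duct-cannulated male Sprague-Dawley rats (400-450 g) got a single 300 µmol/kg dose by oral gavage, as the monosodium salt in distilled water. Bile was collected at 3 h intervals for 24 h and urine at 24 h, with iron by atomic absorption. ICE = treated minus control iron excretion, divided by theoretical output (2:1 complex), as %. n = 3-8; mean ± SEM.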
# [3] = test system: Sapajus apella; experiment: Iron-clearing efficiency in iron-overloaded Cebus apella assessed as bile iron excretion at 150 umol/kg, po relative to control; format: functional
# [4] = Apparent partition coefficient, log P at pH 7.4 by shake flask method; format: physicochemical; conditions: octanol/water; for logD: read-out: LogD7.4
# Method in brief: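 Apparent partition between octanol and water, expressed as log of the fraction in the octanol layer (log P_app); direct shake-flask method in Tris buffer, pH 7.4.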
# [5] = test system: Sapajus apella; experiment: Iron-clearing efficiency in iron-overloaded Cebus apella assessed as urine iron excretion at 150 umol/kg, po relative to control; format: functional; method in brief: as §1
# [6] = test system: Rattus norvegicus; experiment: Iron-clearing efficiency in non-iron-overloaded Sprague-Dawley rat assessed as urine iron excretion at 300 umol/kg, po relative to control; format: functional; method in brief: as §2
# [7] = test system: Rattus norvegicus; experiment: Iron-clearing efficiency in non-iron-overloaded Sprague-Dawley rat at 300 umol/kg, po after 24 hrs relative to control; format: functional; method in brief: as §2
# [8] = test system: Rattus norvegicus; experiment: Nephrotoxicity in non-iron-overloaded Sprague-Dawley rat at 300 umol/kg, po; format: toxicity, organism-based; conditions: in vivo
# Method in brief: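 Male Sprague-Dawley rats (400-450 g), not iron-overloaded, bile duct-cannulated, each given a single 300 µmol/kg oral gavage dose.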
SMILES,Activity [1],Activity [2],Activity [3],logD [4],Activity [5],Activity [6],Activity [7],LogD7.4 [4],Activity [8]
COc1ccc(O)c(C2=N[C@@](C)(C(=O)[O-])CS2)c1.[Na+],18.9%,95%,94%,-0.61,6%,5%,6.3%,–,–
COCCOCCOCCOc1ccc(C2=N[C@@](C)(C(=O)[O-])CS2)c(O)c1.[Na+],25.4%,90%,96%,–,4%,10%,5.5%,–,–
COc1ccc(C2=N[C@@](C)(C(=O)[O-])CS2)c(O)c1.[Na+],24.4%,98%,91%,–,9%,2%,6.6%,–,–
CCCCCCCCOc1ccc(C2=N[C@@](C)(C(=O)[O-])CS2)c(O)c1.[Na+],–,94%,–,–,–,6%,6.4%,1.53,–
C[C@]1(C(=O)[O-])CSC(c2cc(O)ccc2O)=N1.[Na+],12.6%,99%,88%,-1.14,12%,1%,1%,–,–
CCOc1ccc(C2=N[C@@](C)(C(=O)[O-])CS2)c(O)c1.[Na+],–,100%,–,–,–,0%,18%,-0.04,–
CCCCOc1ccc(O)c(C2=N[C@@](C)(C(=O)[O-])CS2)c1.[Na+],–,99%,–,–,–,1%,21%,0.94,Toxic
CCCCCCCCOc1cc(O)c(C2=N[C@@](C)(C(=O)[O-])CS2)cc1OCCCCCCCC.[Na+],–,–,–,–,–,–,<0.5%,2.05,–
CCCCCCCCOc1ccc(O)c(C2=N[C@@](C)(C(=O)[O-])CS2)c1.[Na+],–,97%,–,–,–,3%,4%,1.56,–
C[C@]1(C(=O)[O-])CSC(c2ccc(O)cc2O)=N1.[Na+] [DEFERITRIN SODIUM],16.8%,100%,88%,–,12%,0%,1.1%,–,–
CCCCOc1ccc(C2=N[C@@](C)(C(=O)[O-])CS2)c(O)c1.[Na+],–,98%,–,–,–,2%,13.1%,1.02,Toxic
